From ChEMBL document CHEMBL4665652, “Discovery of novel quinoline sulphonamide derivatives as potent, selective and orally active RORγ inverse agonists” (Bioorg Med Chem Lett, 2019) come the findings set out here.

One data set has as its target CYP3A4 (Homo sapiens, UniProt P08684). The experiment in a line: Inhibition of CYP3A4 (unknown origin) at 1 uM relative to control. The class given is ADME.
Data set [1] in a line: Tmax in mouse at 100 mg/kg, po. Format: ADME, organism-based. The conditions noted are these: in vivo. In a few lines: (§1)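 Mice dosed orally with an ascending-dose series at 10, 30 and 100 mg/kg. Compound given as a suspension in 1% methylcellulose 400cp + 0.1% poloxamer. Plasma Tmax taken from the concentration profiles. The Cmax ratio is expressed relative to the 10 mg/kg dose.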

Data set [2] is described as follows: AUClast in mouse at 30 mg/kg, po. The conditions noted are these: in vivo. The arrangement: time 0 - last, route oral, dose 30 mg/kg. The class given is ADME, organism-based. In a few lines:
(§2)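 Mice dosed orally at 10, 30 or 100 mg/kg as a suspension in 1% methylcellulose 400cp + 0.1% Poloxamer (188). Tmax, Cmax, AUClast and oral t1/2 were taken from plasma concentration–time profiles. Ratios are the value at each dose over the value at 10 mg/kg.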

A short description of data set [3]: Tmax in mouse at 30 mg/kg, po. The conditions noted are these: in vivo. The class given is ADME, organism-based. Summed up: as §1
Data set [4] is described as follows: Half life in mouse at 10 mg/kg, po. Format: ADME, organism-based. The conditions noted are these: in vivo. Summed up: as §2
The subject of another data set is Mus musculus. Nature of the data set: Immunosuppressive activity in PLP (139 to 151 residues)-induced experimental autoimmune encephalomyelitis mouse model assessed as reduction in disease onset at 60 mg/kg, po administered bid starting from immunization relative to control. The class given is functional. Summed up:
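EAE induced in mice by immunization with proteolipid protein peptide PLP139-151; ascending paralysis develops 10–12 days post-immunization. Compound dosed orally b.i.d. starting from immunization. Disease onset/incidence scored relative to control.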

Data set [5] is described as follows: In vivo inverse agonist activity at RORgamma in MOG(35-55) peptide/PTX-induced mechanistic C57BL/6 mouse model assessed as anti-CD3 induced IL-10 level in serum at 30 mg/kg, po dosed for 5 days during MOG/PTX priming and followed by 45 mins prior to anti-CD3 challenge and measured after 2 hrs (reference value: -11%). The class given is functional. The conditions noted are these: time 5 day. In a few lines: (§3)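 Mice immunized with mouse MOG35-55 peptide plus pertussis toxin. After 5 days, compound given orally as a suspension in methylcellulose 400cp + 1% poloxamer, 45 min before an anti-CD3 challenge. Circulating cytokines measured 2 h later. Comparison vs vehicle by Dunnett post test.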

Data set [6] in a line: In vivo inverse agonist activity at RORgamma in MOG(35-55) peptide/PTX-induced mechanistic C57BL/6 mouse model assessed as anti-CD3 induced IFNgamma level in serum at 30 mg/kg, po dosed for 5 days during MOG/PTX priming and followed by 45 mins prior to anti-CD3 challenge and measured after 2 hrs relative to control. Format: functional. The following applies: time 5 day. In a few lines: as §3

Data set [7] in a line: In vivo inverse agonist activity at RORgamma in MOG(35-55) peptide/PTX-induced mechanistic C57BL/6 mouse model assessed as anti-CD3 induced IL-6 level in serum at 10 mg/kg, po dosed for 5 days during MOG/PTX priming and followed by 45 mins prior to anti-CD3 challenge and measured after 2 hrs relative to control. The class given is functional. The conditions noted are these: time 5 day. Summed up:
as §3

The nature of data set [8]: In vivo inverse agonist activity at RORgamma in MOG(35-55) peptide/PTX-induced mechanistic C57BL/6 mouse model assessed as anti-CD3 induced IL-22 level in serum at 30 mg/kg, po dosed for 5 days during MOG/PTX priming and followed by 45 mins prior to anti-CD3 challenge and measured after 2 hrs relative to control. The class given is functional. The following applies: time 5 day. Summed up: as §3

The nature of data set [9]: In vivo inverse agonist activity at RORgamma in MOG(35-55) peptide/PTX-induced mechanistic C57BL/6 mouse model assessed as anti-CD3 induced IL-17F level in serum at 100 mg/kg, po dosed for 5 days during MOG/PTX priming and followed by 45 mins prior to anti-CD3 challenge and measured after 2 hrs relative to control. The conditions noted are these: time 5 day. The class given is functional. Summed up: as §3

Data set [10] in a line: AUClast in mouse at 10 mg/kg, po. The conditions noted are these: in vivo. Format: ADME, organism-based. The arrangement: route oral, time 0 - last, dose 10 mg/kg. Summed up:
as §2

The nature of data set [11]: Stability in human microsomes assessed as unbound intrinsic clearance. Format: ADME, Microsome. Summed up: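 Unbound intrinsic clearance measured in human and mouse liver microsomes, expressed in L/h/kg. Values are geometric means of at least two separate runs.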
For data set [12], the target named is T1, Nuclear receptor ROR-gamma (Homo sapiens, UniProt P51449).
T1 sequence (P51449 whole entry): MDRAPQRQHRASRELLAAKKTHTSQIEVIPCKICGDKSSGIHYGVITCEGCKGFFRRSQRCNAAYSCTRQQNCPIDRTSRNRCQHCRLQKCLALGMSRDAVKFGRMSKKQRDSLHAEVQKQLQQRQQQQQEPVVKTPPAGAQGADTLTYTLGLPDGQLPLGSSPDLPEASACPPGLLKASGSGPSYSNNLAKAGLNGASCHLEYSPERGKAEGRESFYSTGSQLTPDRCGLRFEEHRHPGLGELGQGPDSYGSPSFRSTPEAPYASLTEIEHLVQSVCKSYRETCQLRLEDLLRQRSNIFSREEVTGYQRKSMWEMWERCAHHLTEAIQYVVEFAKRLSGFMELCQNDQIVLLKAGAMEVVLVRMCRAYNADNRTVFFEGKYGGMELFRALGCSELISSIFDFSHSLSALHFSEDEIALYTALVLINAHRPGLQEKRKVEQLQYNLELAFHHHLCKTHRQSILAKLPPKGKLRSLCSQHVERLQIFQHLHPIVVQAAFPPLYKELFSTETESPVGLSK
The experiment in a line: Inverse agonist activity at pSG5GAL4-DBD/LBD fused human RORgamma receptor expressed in COS7 cells co-expressing 5 copies of GAL4 response element after 18 hrs by luciferase reporter gene based assay. The class given is cell-based. On the technique in general: A reporter such as luciferase makes a cellular process visible.

The nature of data set [13]: In vivo inverse agonist activity at RORgamma in MOG(35-55) peptide/PTX-induced mechanistic C57BL/6 mouse model assessed as anti-CD3 induced TNFalpha level in serum at 30 mg/kg, po dosed for 5 days during MOG/PTX priming and followed by 45 mins prior to anti-CD3 challenge and measured after 2 hrs relative to control. The class given is functional. The following applies: time 5 day. In a few lines:
as §3

Sequence of CYP3A4 (P08684 whole entry): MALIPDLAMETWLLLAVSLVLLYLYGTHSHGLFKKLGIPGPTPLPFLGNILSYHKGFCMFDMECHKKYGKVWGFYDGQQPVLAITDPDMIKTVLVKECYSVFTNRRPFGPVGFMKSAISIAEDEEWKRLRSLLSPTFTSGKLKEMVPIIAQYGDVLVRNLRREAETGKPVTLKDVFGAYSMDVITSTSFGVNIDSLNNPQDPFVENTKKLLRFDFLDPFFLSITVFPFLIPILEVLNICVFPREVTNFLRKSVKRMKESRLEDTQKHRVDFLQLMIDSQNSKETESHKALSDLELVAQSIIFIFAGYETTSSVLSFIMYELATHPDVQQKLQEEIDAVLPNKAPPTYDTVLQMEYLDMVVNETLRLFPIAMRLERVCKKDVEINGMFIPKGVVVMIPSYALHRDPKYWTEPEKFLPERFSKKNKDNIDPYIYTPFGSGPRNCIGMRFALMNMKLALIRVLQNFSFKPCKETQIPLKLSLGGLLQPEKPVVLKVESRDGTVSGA

With `CNC(=O)[C@@H]1CCCN1S(=O)(=O)c1ccc(Cl)c(COc2cccc3c(-c4cncn4C)cc(C(C)C)nc23)c1Cl`, at 1 µM the inhibition against CYP3A4 was 99%. Besides, the Tmax (usually the time from dosing to the highest level) in data set [1] was determined as 3 h; in [3], 0.25 h. For the same molecule, the AUC(0-t) (commonly the area under the concentration-time curve up to a stated or last time point) in [2] amounted to 34200 ng·h/mL; in data set [10], 3900 ng·h/mL. Besides, the half-life (usually the time in which the quantity being followed falls by half) in data set [4] is < 1 h. For the same molecule, the inhibition in vivo – broadly, how much of the control response was suppressed – at 60 mg/kg with Mus musculus was 81%. The Activity in data set [5] was 66%; in data set [6], -45%; in data set [7], -29%; in data set [8], -46%; in data set [9] it was -60%; in data set [13], -27%. Further, the CL free in data set [11] amounted to 33 mL/min/kg. The concentration for a half-maximal effect (EC50) (in general, the concentration that produces a half-maximal response) in [12] was found to be 220 nM.
